In ChEMBL document CHEMBL4732196, “Structural optimization towards promising β-methyl-4-acrylamido quinoline derivatives as PI3K/mTOR dual inhibitors for anti-cancer therapy: The in vitro and in vivo biological evaluation” (Eur J Med Chem, 2021):
Active and inactive are the calls of the source. The rule behind the calls is not given here.

Tests used:
[1] = MRT(0 to t) in Sprague-Dawley rat at 5 mg/kg, po; assay type: ADME, organism-based; conditions: in vivo
Method in brief: (§1)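 Male Sprague-Dawley rats (n = 3) received a single 5 mg/kg oral gavage dose formulated as a suspension in 0.5% methylcellulose. Plasma concentration-time curves were recorded and mean PK parameters derived.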

[2] = molecular target: Phosphatidylinositol 4-kinase beta (Homo sapiens) (UniProt Q9UBF8); test: Inhibition of human partial length PIK4CB (M1 to M828 residues) expressed in mammalian expression system assessed as residual activity at 10 uM by kinome scan method relative to control
Method in brief: (§2)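 KINOMEscan competitive binding screen at 10 μM test compound against a 52-kinase panel. Output is % Ctrl = (test signal − positive control signal)/(negative control signal − positive control signal) × 100. DMSO is the negative control (100%) and the positive control is set to 0%.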

[3] = molecular target: Serine/threonine-protein kinase PRP4 homolog (Homo sapiens) (UniProt Q13523); test: Inhibition of human partial length PRP4 (D657 to I1007 residues) expressed in bacterial expression system assessed as residual activity at 10 uM by kinome scan method relative to control; method in brief: as §2
[4] = molecular target: Serine/threonine-protein kinase/endoribonuclease IRE1 (Homo sapiens) (UniProt O75460); test: Inhibition of human partial length ERN1 (S551 to E852 residues) expressed in mammalian expression system assessed as residual activity at 10 uM by kinome scan method relative to control
Method in brief: (§3)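 KINOMEscan binding assay, test compound at 10 μM against a 52-kinase panel. % Ctrl = (compound signal − positive control signal)/(negative control signal − positive control signal) × 100, with DMSO as negative control (100%) and a positive control (0%).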

[5] = molecular target: Citron Rho-interacting kinase (Homo sapiens) (UniProt O14578); test: Inhibition of human partial length CIT (M68 to E432 residues) expressed in bacterial expression system assessed as residual activity at 10 uM by kinome scan method relative to control; method in brief: as §3
[6] = molecular target: T1, Phosphatidylinositol 4,5-bisphosphate 3-kinase catalytic subunit beta isoform (Homo sapiens, UniProt P42338); test: Inhibition of PI3Kbeta (unknown origin) using PIP2 as substrate measured after 1 hr by ADP-glo assay
Target sequence in this assay (P42338 whole entry, the tested form may be a part, canonical isoform): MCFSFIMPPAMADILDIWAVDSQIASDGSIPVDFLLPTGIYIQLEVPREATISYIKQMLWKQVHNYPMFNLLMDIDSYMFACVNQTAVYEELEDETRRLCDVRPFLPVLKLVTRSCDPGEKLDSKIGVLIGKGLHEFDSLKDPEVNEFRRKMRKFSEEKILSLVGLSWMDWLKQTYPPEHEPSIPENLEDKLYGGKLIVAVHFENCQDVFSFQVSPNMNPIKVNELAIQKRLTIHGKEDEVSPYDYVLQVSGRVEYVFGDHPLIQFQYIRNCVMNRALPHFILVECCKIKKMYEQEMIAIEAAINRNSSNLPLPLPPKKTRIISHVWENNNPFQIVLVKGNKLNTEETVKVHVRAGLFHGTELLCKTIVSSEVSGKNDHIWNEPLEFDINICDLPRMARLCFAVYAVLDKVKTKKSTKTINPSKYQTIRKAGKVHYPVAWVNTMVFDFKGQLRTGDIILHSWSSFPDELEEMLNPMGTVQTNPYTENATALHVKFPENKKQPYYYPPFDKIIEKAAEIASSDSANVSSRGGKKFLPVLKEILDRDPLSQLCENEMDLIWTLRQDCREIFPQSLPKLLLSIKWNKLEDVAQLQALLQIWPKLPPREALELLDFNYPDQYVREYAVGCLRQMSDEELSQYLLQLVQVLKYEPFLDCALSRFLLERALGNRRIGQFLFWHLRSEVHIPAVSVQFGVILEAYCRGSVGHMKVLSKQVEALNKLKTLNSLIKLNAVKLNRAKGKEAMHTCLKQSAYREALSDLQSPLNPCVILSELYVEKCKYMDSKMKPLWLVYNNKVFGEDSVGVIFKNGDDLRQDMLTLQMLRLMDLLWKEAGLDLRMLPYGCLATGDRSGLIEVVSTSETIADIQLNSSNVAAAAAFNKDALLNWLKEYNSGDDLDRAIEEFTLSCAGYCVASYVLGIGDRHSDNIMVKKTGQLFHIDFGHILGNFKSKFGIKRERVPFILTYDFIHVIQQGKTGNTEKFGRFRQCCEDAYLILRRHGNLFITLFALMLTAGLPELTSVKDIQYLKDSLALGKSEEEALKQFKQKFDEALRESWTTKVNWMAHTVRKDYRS

[7] = molecular target: 1-phosphatidylinositol 3-phosphate 5-kinase (Homo sapiens) (UniProt Q9Y2I7); test: Inhibition of human partial length PIKFYVE (F1512 to C2098 residues) expressed in mammalian expression system assessed as residual activity at 10 uM by kinome scan method relative to control; method in brief: as §2
[8] = molecular target: Activin receptor type-2B (Homo sapiens) (UniProt Q13705); test: Inhibition of human partial length ACVR2B (H169 to D504 residues) expressed in bacterial system assessed as residual activity at 10 uM by kinome scan method relative to control; method in brief: as §3
[9] = molecular target: T1, Phosphatidylinositol 4,5-bisphosphate 3-kinase catalytic subunit beta isoform; test: Inhibition of human partial length PIK3CB (P118 to S1070 residues) expressed in mammalian expression system assessed as residual activity at 10 uM by kinome scan method relative to control; method in brief: as §2
Target sequence in this assay (P42338 whole entry, looked up, the tested form may be a part, canonical isoform): as the sequence (P42338 whole entry, the tested form may be a part, canonical isoform) above

U87 [10] = test: Inhibition of PI3K in human U87MG cells assessed as suppression of phosphorylation of AKT at Ser473 residue at 25 nM after 3 hrs by Western blot analysis; assay type: cell-based
Method in brief: (§4)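 U87MG cells seeded at 1×10^6 per well, incubated overnight at 37 °C, 5% CO₂, then treated at various concentrations for 3 h at 37 °C. Western blot for phospho-Akt (Ser473, Thr308), phospho-S6 (Ser235/236) and phospho-4E-BP1 (Thr37/46), with GAPDH as internal control. Bands quantified as mean ± SD, n = 3 biological replicates, versus untreated cells.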

[11] = molecular target: Phosphatidylinositol 4-phosphate 5-kinase type-1 gamma (Homo sapiens) (UniProt O60331); test: Inhibition of human full length PIP5K1C (M1 to H562 residues) expressed in bacterial expression system assessed as residual activity at 10 uM by kinome scan method relative to control; method in brief: as §3
[12] = molecular target: Microtubule-associated serine/threonine-protein kinase 1 (Homo sapiens) (UniProt Q9Y2H9); test: Inhibition of human partial length MAST1 (S346 to V730 residues) expressed in bacterial expression system assessed as residual activity at 10 uM by kinome scan method relative to control; method in brief: as §3
[13] = molecular target: Mitogen-activated protein kinase 4 (Homo sapiens) (UniProt P31152); test: Inhibition of human partial length ERK4 (M1 to L365 residues) expressed in mammalian expression system assessed as residual activity at 10 uM by kinome scan method relative to control; method in brief: as §3
U87 [14] = test: Inhibition of PI3K in human U87MG cells assessed as suppression of phosphorylation of AKT at Thr308 residue at 25 nM after 3 hrs by Western blot analysis; assay type: cell-based; method in brief: as §4
[15] = molecular target: Interleukin-1 receptor-associated kinase 3 (Homo sapiens) (UniProt Q9Y616); test: Inhibition of human partial length IRAK3 (V147 to E596 residues) expressed in bacterial expression system assessed as residual activity at 10 uM by kinome scan method relative to control; method in brief: as §3
[16] = molecular target: Ephrin type-B receptor 6 (Homo sapiens) (UniProt O15197); test: Inhibition of human partial length EPHB6 (Q634 to P948 residues) expressed in mammalian expression system assessed as residual activity at 10 uM by kinome scan method relative to control; method in brief: as §3
[17] = molecular target: Receptor-interacting serine/threonine-protein kinase 1 (Homo sapiens) (UniProt Q13546); test: Inhibition of human partial length RIPK1 (M1 to K305 residues) expressed in bacterial expression system assessed as residual activity at 10 uM by kinome scan method relative to control; method in brief: as §2
[18] = molecular target: Mitogen-activated protein kinase kinase kinase 4 (Homo sapiens) (UniProt Q9Y6R4); test: Inhibition of human partial length MAP3K4 (G1319 to E1608 residues) expressed in bacterial expression system assessed as residual activity at 10 uM by kinome scan method relative to control; method in brief: as §3
[19] = molecular target: Cyclin-G-associated kinase (Homo sapiens) (UniProt O14976); test: Inhibition of human partial length GAK (G13 to Y338 residues) expressed in bacterial expression system assessed as residual activity at 10 uM by kinome scan method relative to control; method in brief: as §3
U-87 MG = test: Antitumour activity against human U87MG cells xenografted in ICR nude mouse assessed as tumour growth inhibition at 60 mg/kg, po every other day for 24 days relative to control; assay type: functional, organism-based; conditions: U-87MG ATCC, time 24.0 day
Method in brief: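 Male ICR nude mice inoculated subcutaneously with 5 × 10⁶ U87MG cells. Once tumours reached about 200 mm³, mice were randomised and dosed by oral gavage every other day for 24 days. Tumour volume (length × width² × 0.5) and body weight recorded every 4 days. Inhibition = 100 × {1 − [(final − initial volume) treated]/[(final − initial volume) vehicle]}.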

[20] = MRT(0 to infinity) in Sprague-Dawley rat at 5 mg/kg, po; assay type: ADME, organism-based; conditions: in vivo; method in brief: as §1
[21] = AUC(0 to infinity) in Sprague-Dawley rat at 5 mg/kg, po; assay type: ADME, organism-based; set-up: time infinity, route oral, dose 5 mg/kg; conditions: in vivo
Method in brief: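 Male Sprague-Dawley rats (n = 3) given a single oral gavage of 5 mg/kg as a homogeneous opaque suspension in 0.5% methylcellulose; plasma concentration-time curves used to derive mean PK parameters.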

Mitogen-activated protein kinase kinase kinase 4 (Homo sapiens), sequence (Q9Y6R4 whole entry, the tested form may be a part): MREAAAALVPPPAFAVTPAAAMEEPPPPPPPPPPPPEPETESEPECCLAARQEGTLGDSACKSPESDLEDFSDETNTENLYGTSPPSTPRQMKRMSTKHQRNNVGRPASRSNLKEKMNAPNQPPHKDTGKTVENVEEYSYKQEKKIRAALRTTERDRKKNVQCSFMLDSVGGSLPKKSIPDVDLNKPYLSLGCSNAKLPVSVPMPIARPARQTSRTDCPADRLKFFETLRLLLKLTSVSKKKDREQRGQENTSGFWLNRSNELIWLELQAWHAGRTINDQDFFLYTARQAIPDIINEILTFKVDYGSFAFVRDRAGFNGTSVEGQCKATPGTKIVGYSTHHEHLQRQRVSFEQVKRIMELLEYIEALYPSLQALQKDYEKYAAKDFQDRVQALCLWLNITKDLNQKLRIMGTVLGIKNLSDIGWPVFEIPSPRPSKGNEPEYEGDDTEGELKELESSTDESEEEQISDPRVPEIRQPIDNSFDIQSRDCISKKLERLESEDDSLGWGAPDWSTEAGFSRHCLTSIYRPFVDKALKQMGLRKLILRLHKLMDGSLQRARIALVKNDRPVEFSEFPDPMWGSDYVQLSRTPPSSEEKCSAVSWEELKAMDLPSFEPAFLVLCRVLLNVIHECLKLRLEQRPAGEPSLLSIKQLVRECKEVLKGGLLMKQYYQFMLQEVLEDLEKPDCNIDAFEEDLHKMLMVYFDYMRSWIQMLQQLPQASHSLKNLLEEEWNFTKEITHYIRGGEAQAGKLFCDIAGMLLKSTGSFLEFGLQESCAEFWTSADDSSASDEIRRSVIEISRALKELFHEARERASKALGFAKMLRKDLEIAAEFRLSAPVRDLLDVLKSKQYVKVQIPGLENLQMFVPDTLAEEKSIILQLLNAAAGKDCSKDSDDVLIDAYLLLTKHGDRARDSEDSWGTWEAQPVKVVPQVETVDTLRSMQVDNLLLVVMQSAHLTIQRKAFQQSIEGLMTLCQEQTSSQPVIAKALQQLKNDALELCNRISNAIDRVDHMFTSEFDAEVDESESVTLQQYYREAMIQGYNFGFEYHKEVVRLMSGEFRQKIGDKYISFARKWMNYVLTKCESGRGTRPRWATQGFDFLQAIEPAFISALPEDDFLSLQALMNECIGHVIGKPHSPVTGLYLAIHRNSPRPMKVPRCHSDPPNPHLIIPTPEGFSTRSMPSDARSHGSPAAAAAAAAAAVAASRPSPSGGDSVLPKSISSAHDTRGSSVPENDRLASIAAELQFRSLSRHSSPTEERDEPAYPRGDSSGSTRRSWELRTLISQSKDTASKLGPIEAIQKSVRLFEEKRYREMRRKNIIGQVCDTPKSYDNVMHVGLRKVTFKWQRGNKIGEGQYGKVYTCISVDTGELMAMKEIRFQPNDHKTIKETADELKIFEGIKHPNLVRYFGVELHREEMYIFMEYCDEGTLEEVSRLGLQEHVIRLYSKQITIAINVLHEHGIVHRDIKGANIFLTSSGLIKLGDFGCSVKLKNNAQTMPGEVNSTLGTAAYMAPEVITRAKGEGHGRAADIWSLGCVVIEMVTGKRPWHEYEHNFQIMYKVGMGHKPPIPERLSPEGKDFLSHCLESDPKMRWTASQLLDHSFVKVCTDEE
Receptor-interacting serine/threonine-protein kinase 1 (Homo sapiens), sequence (Q13546 whole entry, the tested form may be a part): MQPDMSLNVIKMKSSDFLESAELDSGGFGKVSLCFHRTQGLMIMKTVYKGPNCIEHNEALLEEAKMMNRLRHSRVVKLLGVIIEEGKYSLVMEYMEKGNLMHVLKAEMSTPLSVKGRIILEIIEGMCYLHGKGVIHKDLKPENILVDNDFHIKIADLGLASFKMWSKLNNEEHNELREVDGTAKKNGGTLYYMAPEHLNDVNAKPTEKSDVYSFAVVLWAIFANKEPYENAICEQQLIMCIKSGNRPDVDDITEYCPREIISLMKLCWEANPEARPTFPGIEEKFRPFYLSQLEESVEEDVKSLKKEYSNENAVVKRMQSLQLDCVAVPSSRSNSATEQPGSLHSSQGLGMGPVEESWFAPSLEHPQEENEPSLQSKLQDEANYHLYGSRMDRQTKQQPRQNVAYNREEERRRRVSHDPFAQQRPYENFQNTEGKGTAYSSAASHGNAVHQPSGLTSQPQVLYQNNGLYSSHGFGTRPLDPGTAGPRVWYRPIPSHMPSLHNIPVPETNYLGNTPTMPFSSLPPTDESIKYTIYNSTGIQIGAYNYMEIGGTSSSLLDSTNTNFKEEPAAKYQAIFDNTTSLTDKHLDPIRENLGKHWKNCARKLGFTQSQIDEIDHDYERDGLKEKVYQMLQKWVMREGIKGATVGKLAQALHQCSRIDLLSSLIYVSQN
Ephrin type-B receptor 6 (Homo sapiens), sequence (O15197 whole entry, the tested form may be a part): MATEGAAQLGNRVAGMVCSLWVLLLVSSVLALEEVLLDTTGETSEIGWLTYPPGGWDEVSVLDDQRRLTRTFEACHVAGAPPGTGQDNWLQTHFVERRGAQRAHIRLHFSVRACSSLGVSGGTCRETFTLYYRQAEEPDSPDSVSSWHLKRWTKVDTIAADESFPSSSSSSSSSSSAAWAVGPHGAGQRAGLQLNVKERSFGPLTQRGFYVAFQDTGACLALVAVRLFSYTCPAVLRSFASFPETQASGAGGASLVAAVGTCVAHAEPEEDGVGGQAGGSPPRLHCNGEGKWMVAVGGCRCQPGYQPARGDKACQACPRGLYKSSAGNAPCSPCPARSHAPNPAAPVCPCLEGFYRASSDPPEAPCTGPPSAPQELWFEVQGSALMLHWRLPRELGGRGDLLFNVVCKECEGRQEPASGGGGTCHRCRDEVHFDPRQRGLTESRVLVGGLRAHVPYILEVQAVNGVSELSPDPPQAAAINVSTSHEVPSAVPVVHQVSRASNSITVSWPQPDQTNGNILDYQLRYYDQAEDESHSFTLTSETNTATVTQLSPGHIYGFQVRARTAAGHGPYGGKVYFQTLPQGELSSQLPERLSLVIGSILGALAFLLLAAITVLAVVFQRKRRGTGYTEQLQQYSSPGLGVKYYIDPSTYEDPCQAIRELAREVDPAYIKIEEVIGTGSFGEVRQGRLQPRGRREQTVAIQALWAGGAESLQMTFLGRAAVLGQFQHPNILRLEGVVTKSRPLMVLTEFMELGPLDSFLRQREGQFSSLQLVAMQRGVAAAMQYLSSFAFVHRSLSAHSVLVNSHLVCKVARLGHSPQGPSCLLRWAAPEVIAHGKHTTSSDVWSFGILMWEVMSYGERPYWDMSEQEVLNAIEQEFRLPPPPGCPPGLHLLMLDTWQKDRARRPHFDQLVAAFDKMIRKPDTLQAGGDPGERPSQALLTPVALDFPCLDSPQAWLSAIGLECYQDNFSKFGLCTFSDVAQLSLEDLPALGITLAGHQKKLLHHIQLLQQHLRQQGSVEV
Phosphatidylinositol 4-phosphate 5-kinase type-1 gamma (Homo sapiens), sequence (O60331 whole entry, the tested form may be a part): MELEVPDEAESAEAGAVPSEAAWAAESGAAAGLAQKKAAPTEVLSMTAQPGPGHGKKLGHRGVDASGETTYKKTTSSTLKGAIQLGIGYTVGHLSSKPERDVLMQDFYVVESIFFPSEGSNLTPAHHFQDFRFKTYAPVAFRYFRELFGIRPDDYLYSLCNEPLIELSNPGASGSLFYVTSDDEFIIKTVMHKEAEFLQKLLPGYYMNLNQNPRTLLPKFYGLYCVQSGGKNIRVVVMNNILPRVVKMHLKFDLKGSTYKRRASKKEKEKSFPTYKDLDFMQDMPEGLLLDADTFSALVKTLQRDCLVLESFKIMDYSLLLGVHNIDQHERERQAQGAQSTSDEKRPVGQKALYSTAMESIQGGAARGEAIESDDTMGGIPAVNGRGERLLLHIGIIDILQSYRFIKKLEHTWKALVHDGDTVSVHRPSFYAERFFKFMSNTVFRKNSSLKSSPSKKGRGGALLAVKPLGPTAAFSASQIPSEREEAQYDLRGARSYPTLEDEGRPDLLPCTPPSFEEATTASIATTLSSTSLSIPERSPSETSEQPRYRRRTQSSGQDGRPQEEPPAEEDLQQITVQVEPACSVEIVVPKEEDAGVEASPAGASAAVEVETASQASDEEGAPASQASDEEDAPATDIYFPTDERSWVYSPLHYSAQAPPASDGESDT

MRT last [1]: 1.9 h
Activity [2]: 0.55%
Activity [3]: 100%
Activity [4]: 54%
Activity [5]: 71%
IC50 [6]: 0.67 nM
Activity [7]: 1.9%
Activity [8]: 100%
Activity [9]: 0%
Activity [11]: 35%
Activity [12]: 58%
Activity [13]: 100%
Activity [15]: 24%
Activity [16]: 11%
Activity [17]: 87%
Activity [18]: 92%
Activity [19]: 22%
MRT inf [20]: 2.57 h
AUC(0-inf) [21]: 1450 ng·h/mL
Compound: COc1ncc(-c2ccc3nccc(/C(C)=C/C(=O)N4CCN(C)CC4)c3c2)cc1NS(=O)(=O)c1ccc(F)cc1F
inhibition (U87 [10]): Active
inhibition (U87 [14]): Active
TGI (U-87 MG): Active
